T cruzi repl – inhibitors of intracellular T. cruzi growth, primary screen, luminescence, NIH3T3 host cells. T. cruzi beta-gal in NIH3T3, 90 h. inhibition, % (test concentration not listed). 300,000 compounds, 1.4% hits. AID 1885, 2009;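 active means mean inhibition across valid replicates above about 55%, limit read from the data; inconclusive means mean below that limit but half or more replicates reach it; inactive means mean below it, under half of replicates reach it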;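 further: signal also drops with host cell toxicity which is not excluded here; 0% = plate median of DMSO wells and 100% = zero luminescence signal; higher percent means less beta-gal luminescence so fewer parasites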
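Incubation – ≥90 h infection period, 3 h prior cell attachment · System – NIH/3T3 fibroblasts plus reporter T. cruzi · Doses – compound pinned at 50 nL/well, DMSO · Read-out basis – percent inhibition of parasite-derived β-gal signal · Signal – luminescent β-galactosidase signal after 60 min lysis · Also added – 5000 T. cruzi trypomastigotes/well · Medium – Low-serum DMEM with 2% FBS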
L major viab – Leishmania major promastigote growth inhibition, primary screen; inhibition, % at 10 µM; AID 1063, 2008; 200,000 compounds, 9% hits; Leishmania major promastigotes, resazurin fluorescence viability; in the data active means inhibition above about 50%;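 further: promastigotes grown with compound for 44 hours at 28 °C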
Hsp70 act – Hsp70 transcriptional activators, primary screen, cell-based, HeLa, Hsp70 promoter luciferase, luminescence, 10 µM; HeLa Hsp70 promoter luciferase reporter; scaled: vehicle 0, proteasome-inhibitor control 100%; activation, % at 10 µM; 200,000 compounds, 0.04% hits;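 active means activation above the mean across all tested compounds plus 3 SD, cutoff set per campaign, cut at about 5.5% in these data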;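 further: 100% = MG132 at 30 µM as the positive control and 0% = DMSO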
HSF1 activator – HSF-1 activators, primary screen, NIH3T3-HGL cells, MG132 stress, luminescence, single point; NIH3T3-HGL HSF-1 luciferase reporter, 8 h; 100% = twice DMSO control signal; AID 504408, 2011; activation, % at 9 µM; 300,000 compounds, 1.7% hits;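 active means mean replicate activation of at least 50% with a set share of replicates each reaching 50%; inconclusive means only one of those two conditions met; inactive means mean below 50% and too few replicates reaching it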;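 further: 0% = median of the neutral control wells and 100% = twice that signal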
HSF1 inhib – HSF1 inhibitors in luciferase reporter cells, primary screen, cell-based, NIH3T3, luminescence | NIH3T3-HGL HSE-luciferase, MG132-induced, luminescence 8 h; stronger effect = lower value | activity change, negative = inhibition, % at 7.5 µM (by protocol) | 300,000 compounds, 0.77% hits | AID 2098, 2009;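 active means more than half of replicate wells show activity change below -50%, luminescence cut by over half; inconclusive means some wells, but at most half, below -50%; inactive means no replicate well below -50%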;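 further: luciferase reports HSF-1 transcriptional activity via heat shock element; 0% = median of DMSO wells and -100% = zero luminescence signal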
Starred values were filed as active, the others as inactive; ? = inconclusive; . = no result shown. This is one part of a sample in which hits are shown more often than they occur.

SMILES	T cruzi repl	L major viab	Hsp70 act	HSF1 activator	HSF1 inhib
CCCCOCCCN1CC(=O)N2[C@@H](Cc3c([nH]c4ccccc34)C2(C)C)C1=O	-3	.	.	70*	29
CCOC(=O)c1ccc(NC(=O)CN(Cc2ccc(Cl)cc2)S(C)(=O)=O)cc1	20	100*	0	2	1
Cc1ccc(CSCCNS(=O)(=O)c2ccc([N+](=O)[O-])cc2)cc1	68*	.	.	-4	-2
CCOc1ccc(CNC2CCCc3ccccc32)cc1 (centres undefined)	-3	70*	0	12	-7
CC(=O)Nc1ccc(/C=C/c2noc(-c3ccccc3O)n2)cc1	-10	.	.	0	7
Cc1ccc(C)c(Cn2nc(-c3cc(C)ccc3C)ccc2=O)c1	4	.	.	11	16
CCCOc1cc(C)c(S(=O)(=O)NC2CC(C)(C)NC(C)(C)C2)cc1C	10	97*	0	22	-7
CN1CCC2(CC1)Nc1nc(SCc3ccc(Cl)cc3)nn1C1=C2CN(C)CC1	15	97*	0	35	5
CCN1C(=O)CSC1=Nc1ccccc1Cl	-5	.	.	3	-4
Cn1cc(CCNC(=O)C2CCC(=O)N(CCc3ccc(Cl)cc3)C2)cn1 (centres undefined)	-3	.	.	-3	-5
COc1ccc(C2CC(c3cccc(C)c3)n3nc(N)nc3N2)cc1 (centres undefined)	10	86*	0	-17	-16
CS(=O)(=O)N(CC(=O)Nc1ccccc1-c1ccccc1)c1ccc(F)cc1	4	18	0	-2	3
Cc1c(O)nc(SCC(=O)Nc2nccs2)n(-c2ccccc2F)c1=O	6	.	.	13	3
Cc1c2cnn(-c3ccccc3)c(=O)c2c(C)n1CCCC(=O)NCCN1CCN(C)CC1	1	.	.	-7	-3
Cc1cc(C(=O)Nc2ccc(Cl)cc2)c(C)n1-c1ccccc1	12	.	.	-92	-90*
Cn1nc(C(=O)OCC(=O)Nc2ccc(S(N)(=O)=O)cc2)c2ccccc2c1=O	-5	.	.	1	1
c1ccc(CNc2nc(-c3cccnc3)nc3ccccc23)cc1	45	.	.	9	2
Cc1cc(C)c(CN2CCC(CO)(CCOc3ccccc3)CC2)cc1C	14	60*	0	-9	-7
Cc1cccc(C)c1NC(=O)CNC(=O)Cn1nc(C)c(C)c(C#N)c1=O	-6	.	.	4	-4
COc1ccc(Nc2ccnc3ccccc23)cc1	14	101*	0	-22	-23
COCCCNCCCCOc1ccc(C)cc1[N+](=O)[O-]	13	99*	0	-11	-5
CCn1c(SCc2nc3ccccc3s2)nnc1-c1ccccc1	6	65*	0	21	22
Cn1cc(Br)c(C(=O)NNC(=O)Cc2ccc(Cl)cc2)n1	7	.	.	-12	-5
COc1ccc(Cl)cc1NC(=O)CN(C)C(=O)c1cc2c(s1)CCC(C)C2 (centres undefined)	17	.	.	0	-1
Cc1cccc(C2=NC(C(F)(F)F)(C(F)(F)F)c3c(n(-c4ccc(F)cc4)c(=O)[nH]c3=O)N2)c1	-9	74*	0	-16	-3
SMILES	T cruzi repl	L major viab	Hsp70 act	HSF1 activator	HSF1 inhib
Cc1cccc(CSc2nc3sc(C)c(C)c3c(=O)n2Cc2ccco2)c1	43	7	0	-10	7
COc1cc2nc(N(CCCN(C)C)C(=O)c3ccc(S(=O)(=O)N(C)C4CCCCC4)cc3)sc2cc1OC	50	.	.	1	-1
CN1CCN(C(=O)CSc2nc(-c3cccs3)ccc2C#N)CC1	8	95*	0	12	5
C=Cn1ccnc1CC(O)c1ccc(OC)cc1 (centres undefined)	-7	.	.	9	6
Cc1ccc(C(=O)N/N=C2\CCCc3ccccc32)c(C)c1	-17	16	0	21	5
Cc1ccc2nc(NC(=O)Cn3nc(C)c([N+](=O)[O-])c3C)sc2c1	3	69*	0	3	5
COC(=O)C/C(O)=C(/N=Nc1cccc(C(F)(F)F)c1)C(=O)OC	6	15	0	0	5
COc1ccc2[nH]c(=O)c(CN(CCCN(C)C)C(=O)Nc3ccccc3)cc2c1	5	14	0	-2	2
Clc1cccc(CNc2nc(-c3cccnc3)nc3ccccc23)c1	63*	.	.	23	7
CCCCN1C(=O)/C(=C2/Sc3ccccc3N2C)S/C1=N\c1ncn[nH]1	39	49	0	-17	-2
CCN1CCCC1CNS(=O)(=O)c1ccc(Cl)c(C(F)(F)F)c1 (centres undefined)	43	81*	0	3	1
CCN(c1ccccc1)S(=O)(=O)c1ccc(C(C(=O)OC)C(=O)OC)c([N+](=O)[O-])c1	16	99*	0	-4	2
Cc1ccccc1C(=O)NCCCNC(=O)c1ccccn1	-8	.	.	-14	-5
COc1cccc(N(C(=O)c2cccs2)c2nc3ccccc3s2)c1	34	44	0	-74	-67*
O=S(=O)(c1ccc(NC(=S)N/N=C/c2c3ccccc3cc3ccccc23)cc1)N1CCOCC1	-4	95*	0	27	6
CCN1C(=O)c2cccc3c(NC(=O)c4ccc(S(=O)(=O)N5CCOCC5)cc4)ccc1c23	8	26	0	12	2
COc1ccc(-n2c(-c3ccc(Cl)cc3)c[nH]c2=S)cc1	-3	.	.	26	-4
O=C(O)CN1C(=O)/C(=C/c2ccccc2Br)Oc2ccccc21	-11	.	.	70*	16
CCOC(=O)c1cnc2ccc(C(=O)OC)cc2c1NCCCN1CCOCC1	15	.	.	-87	-83*
CC1=NN(c2ccc(Cl)cc2)C(=O)/C1=C\c1cccn1-c1ccc(S(N)(=O)=O)cc1	-4	50*	0	48	13
Cc1ccc(C(=O)O/N=C(\N)c2ccccn2)c(Cl)c1	-19	.	.	-87	-84*
CCN(CC)c1ccc2c(C)c(Cl)c(=O)oc2c1	-9	4	0	-2	-5
CCOC(=O)c1ccc(NC(=O)COc2ccccc2CNCCc2ccccc2)cc1	51	101*	0	32	5
O=C(CN1C(=O)C2CCCCC2C1=O)OCC(=O)c1ccc(Cl)s1 (centres undefined)	-7	-12	0	0	0
